Measurements: ChEMBL document CHEMBL1156719, “Synthesis and structure-activity relationship studies of theophylline analogs on population responses in the rat hippocampus in vitro” (Bioorg Med Chem, 2008)

Key:
Hippocampus [1] = test: Decrease in amplitude of populations spikes in Sprague-Dawley rat hippocampal CA1 region; type: functional, tissue-based
Procedure, shortened: (§1)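 Male Sprague–Dawley rats (75–150 g) were halothane-anesthetized and decapitated. Coronal hippocampal slices were cut in ice-cold carbogenated aCSF and rested 1 h at room temperature. Extracellular field PS were recorded in CA1 after at least 15 min of stable baseline. Compound (10 mM DMSO stock, diluted ≥1000-fold in aCSF) was bath-perfused, then washed out. Amplitude was normalized to the mean of 4–5 pre-drug responses; mean ± SE, paired t-test.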

Hippocampus [2] = test: Cognitive enhancing effect in Sprague-Dawley rat hippocampal CA1 region assessed as increase in amplitude of populations spikes at 10 uM in presence of CGP-55845 relative to basal level; type: functional
Procedure, shortened: (§2)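 CA1 field PS were recorded extracellularly in coronal hippocampal slices from male Sprague–Dawley rats (75–150 g), kept in carbogenated aCSF. Receptor antagonists (d-tubocurarine, atropine, CGP55845 or 8-cyclopentyl-theophylline) were bath-perfused together with the compound, which was diluted ≥1000-fold from a 10 mM DMSO stock. PS amplitude was normalized to the mean of 4–5 responses before drug; mean ± SE, Student's t-test.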

Hippocampus [3] = test: Cognitive enhancing effect in Sprague-Dawley rat hippocampal CA1 region assessed as increase in amplitude of populations spikes at 10 uM in presence of CPT relative to basal level; type: functional; procedure, shortened: as §2
Hippocampus [4] = test: Decrease in amplitude of populations spikes in Sprague-Dawley rat hippocampal CA1 region at 10 uM after 10 mins of compound wash out; type: functional; set-up: scale not given: the % may be the effect or the level left; procedure, shortened: as §1
Hippocampus [5] = test: Decrease in amplitude of populations spikes in Sprague-Dawley rat hippocampal CA1 region at 10 uM; type: functional; set-up: scale not given: the % may be the effect or the level left; procedure, shortened: as §1
Hippocampus [6] = test: Cognitive enhancing effect in Sprague-Dawley rat hippocampal CA1 region assessed as increase in amplitude of populations spikes at 10 uM; type: functional; procedure, shortened: as §1
Hippocampus [7] = test: Cognitive enhancing effect in Sprague-Dawley rat hippocampal CA1 region assessed as increase in amplitude of populations spikes at 1 uM; type: functional
Procedure, shortened: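 Male Sprague-Dawley rats (75–150 g) anesthetized with halothane and decapitated. 400 µm coronal hippocampal slices cut in ice-cold carbogenated aCSF, then held 1 h at room temperature. Extracellular field recording of evoked population spikes in CA1. After at least 15 min of stable baseline, analogs (10 mM DMSO stocks, diluted ≥1000-fold in aCSF) were bath-perfused. Amplitude normalized to the mean of 4–5 pre-drug responses.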

Hippocampus [8] = test: Cognitive enhancing effect in Sprague-Dawley rat hippocampal CA1 region assessed as increase in amplitude of populations spikes; type: functional, tissue-based; procedure, shortened: as §1
Hippocampus [9] = test: Cognitive enhancing effect in Sprague-Dawley rat hippocampal CA1 region assessed as increase in amplitude of populations spikes at 10 uM in presence of atropine; type: functional; procedure, shortened: as §2
Hippocampus [10] = test: Cognitive enhancing effect in Sprague-Dawley rat hippocampal CA1 region assessed as increase in amplitude of populations spikes at 10 uM after 20 mins of compound wash out; type: functional; procedure, shortened: as §1
Hippocampus [11] = test: Cognitive enhancing effect in Sprague-Dawley rat hippocampal CA1 region assessed as amplitude of populations spikes at 10 uM in presence of d-tubocurarine; type: functional; procedure, shortened: as §2
Hippocampus [12] = test: Cognitive enhancing effect in Sprague-Dawley rat hippocampal CA1 region assessed as increase in amplitude of populations spikes at 100 uM; type: functional

Cn1c(=O)c2c(ncn2CCCC(=O)N2CCCCC2=O)n(C)c1=O
Activity (Hippocampus [1]): Dose-dependent effect | EC50 (Hippocampus [1]): 60 nM | Activity (Hippocampus [2]): 10.6% | Activity (Hippocampus [3]): -27.6% | Activity (Hippocampus [4]): 91.1% | Activity (Hippocampus [5]): -25.9%

Cn1c(=O)c2c(ncn2CC(=O)N2CCCCCC2=O)n(C)c1=O
Activity (Hippocampus [6]): 42.4%

C[C@H](NC[C@H](O)CP(=O)(O)Cc1ccccc1)c1ccc(Cl)c(Cl)c1
Activity (Hippocampus [7]): 53.8%

CC[C@@]1(O)C(=O)OCc2c1cc1n(c2=O)Cc2cc3ccccc3nc2-1 [CAMPTOTHECIN]
Activity (Hippocampus [7]): 51.6%

Cn1c(=O)c2c(ncn2CCCC(=O)N2CCCCCC2=O)n(C)c1=O
Activity (Hippocampus [8]): Dose-dependent effect | EC50 (Hippocampus [8]): 2000 nM | Activity (Hippocampus [9]): 0.2% | Activity (Hippocampus [2]): 32.7% | Activity (Hippocampus [3]): 47.9% | Activity (Hippocampus [10]): 45.8% | Activity (Hippocampus [6]): 56.5% | Activity (Hippocampus [11]): -2.5%

Cn1c(=O)c2c(ncn2CCC(=O)N2CCCCCC2=O)n(C)c1=O
Activity (Hippocampus [6]): 40.9%

Cn1c(=O)c2c(ncn2CCCC(=O)N2CCCC2=O)n(C)c1=O
Activity (Hippocampus [6]): 6.4%

COc1cc2c3cc1Oc1cc(ccc1O)C[C@@H]1c4c(cc(OC)c(O)c4Oc4ccc(cc4)C[C@@H]3N(C)CC2)CC[N+]1(C)C.[Cl-]
Activity (Hippocampus [12]): 1.8%

Cn1c(=O)c2c(ncn2CC(=O)N2CCCC2=O)n(C)c1=O
Activity (Hippocampus [6]): 6.4%
